# According to ChEMBL document CHEMBL1275392, “Assessment of chemoselective neoglycosylation methods using chlorambucil as a model” (2010):
# What was measured:
# DU-145 = test: Growth inhibition of human DU145 cells after 7 days by celltiter-glo assay; type: functional; settings: DU-145, 168 h
# SF-268 = test: Growth inhibition of human SF268 cells after 7 days by celltiter-glo assay; type: functional; settings: SF-268, 168 h
# HCT-15 = test: Growth inhibition of human HCT15 cells after 7 days by celltiter-glo assay; type: functional; settings: HCT-15, 168 h
# HT-29 = test: Growth inhibition of human HT-29 cells after 7 days by celltiter-glo assay; type: functional; settings: HT-29, 168 h
# [1] = Growth inhibition of human p53 deficient Hep3B cells after 7 days by celltiter-glo assay; type: functional, Hep 3B2; settings: 168 h
# Procedure, shortened: (§1)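 Cells seeded at 500 per well in 384-well plates. Compounds came from 30 mM DMSO stocks, serially diluted and tested in quadruplicate. Incubation was 7 d at 37 °C under 5% CO2. Calcein AM (10 μM) and EthD-1 were added, followed by a fluorescence read. CellTiter-Glo lysis was then done for 10 min at room temperature, with a luminescence read. GI50 came from curve fitting.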
# [2] = Growth inhibition of human p53 deficient H1299 cells after 7 days by celltiter-glo assay; type: functional; settings: NCI-H1299, 168 h; procedure, shortened: as §1
# SK-OV-3 = test: Growth inhibition of human SKOV3 cells after 7 days by celltiter-glo assay; type: functional; settings: SK-OV-3, 168 h
# MCF7 = test: Growth inhibition of human MCF7 cells after 7 days by celltiter-glo assay; type: functional; settings: MCF7, 168 h
# NCI-H460 = test: Growth inhibition of human NCI-H460 cells after 7 days by celltiter-glo assay; type: functional; settings: NCI-H460, 168 h
# A549 = test: Growth inhibition of human A549 cells expressing p53 after 7 days by celltiter-glo assay; type: functional; settings: A549, 168 h
Structure (SMILES),GI50 (DU-145) [µM],GI50 (SF-268) [µM],GI50 (HCT-15) [µM],GI50 (HT-29) [µM],GI50 [1] [µM],GI50 [2] [µM],GI50 (SK-OV-3) [µM],GI50 (MCF7) [µM],GI50 (NCI-H460) [µM],GI50 (A549) [µM]
O[C@@H]1[C@H](O)COC(N(O)CCCc2ccc(N(CCCl)CCCl)cc2)[C@@H]1O (stereo not given in full),> 5,1.5,0.87,0.9,> 5,1.6,0.89,3.2,1.04,0.84
CON(CCCc1ccc(N(CCCl)CCCl)cc1)C1O[C@@H](CO)[C@H](O)[C@@H](O)[C@@H]1O (stereo not given in full),4.8,2,0.88,2.9,3.9,0.55,2.5,3.2,8,3.3
CON(CCCc1ccc(N(CCCl)CCCl)cc1)C1O[C@H](CN)[C@@H](O)[C@H](O)[C@H]1O (stereo not given in full),2.8,2.2,1.3,2.5,3.5,1.1,2.2,3.7,5,3.7
CON(CCCc1ccc(N(CCCl)CCCl)cc1)C1O[C@H](CO)[C@@H](O)[C@H](O)[C@@H]1NC(C)=O (stereo not given in full),16,3.4,22,8.7,9.8,2.7,10.1,9,33.3,21
CON(CCCc1ccc(N(CCCl)CCCl)cc1)C1C[C@H](O)[C@H](O)CO1 (stereo not given in full),4,2.1,2.3,2.6,2.6,3.7,2,0.96,5.8,2.6
CON(CCCc1ccc(N(CCCl)CCCl)cc1)C1OC[C@@H](O)[C@H](O)[C@@H]1O (stereo not given in full),3.6,1.6,0.79,2,2.5,0.76,1.8,1,5.2,2.3
CON(CCCc1ccc(N(CCCl)CCCl)cc1)C1O[C@H](CO)[C@@H](O)[C@H](O)[C@@H]1O (stereo not given in full),5.1,1.8,1.9,2.6,3.2,1.01,2.3,1.9,7.8,3.5
CON(CCCc1ccc(N(CCCl)CCCl)cc1)[C@H]1O[C@H](COCc2ccccc2)[C@@H](OCc2ccccc2)[C@@H]1OCc1ccccc1,> 100,80,64,47,> 100,> 100,> 100,82,> 100,> 100
CON(CCCc1ccc(N(CCCl)CCCl)cc1)C1O[C@@H](C)[C@@H](O)[C@@H](O)[C@@H]1O (stereo not given in full),3.8,2,1.4,2.3,3,1.2,1.8,0.78,5.4,2.2
CON(CCCc1ccc(N(CCCl)CCCl)cc1)C1O[C@@H](CO)[C@@H](O)[C@@H](O)[C@@H]1O (stereo not given in full),5.5,2,2.3,3.7,3.8,1.4,4.1,1.3,10.4,4.8
CON(CCCc1ccc(N(CCCl)CCCl)cc1)C1O[C@@H](C)[C@H](O)[C@@H](O)[C@H]1O (stereo not given in full),4.2,1.9,2,2.4,2.6,3.7,2,2.2,5.3,2.5
CON(CCCc1ccc(N(CCCl)CCCl)cc1)C1C[C@@H](O)[C@@H](O)CO1 (stereo not given in full),3.3,2,2.2,2.3,2.5,3.9,2.2,1.3,5.2,2.5
CON(CCCc1ccc(N(CCCl)CCCl)cc1)[C@@H]1O[C@H](CO)[C@@H](O)[C@H](O[C@H](C)C(=O)O)[C@H]1NC(C)=O,8.9,4.1,3.1,6.3,8,2.4,7,4.5,13.1,8.6
CON(CCCc1ccc(N(CCCl)CCCl)cc1)[C@@H]1O[C@H](CO)[C@H](O)[C@H](O)[C@@H]1O,3.4,1.7,2,1.9,2.6,2.4,2,1.8,4.3,2.7
CON(CCCc1ccc(N(CCCl)CCCl)cc1)C1O[C@H](C(=O)O)[C@H](O)[C@H](O)[C@H]1NC(C)=O (stereo not given in full),16.7,4.2,19.1,12,11.8,3.8,11,4.4,42,22
CON(CCCc1ccc(N(CCCl)CCCl)cc1)[C@H]1O[C@H](CO)[C@H](O)[C@H](O)[C@@H]1O,3.3,1.7,2.2,1.8,2.4,3,2,1.5,5,2.6
C=CCOC(=O)NC[C@H]1O[C@@H](N(CCCc2ccc(N(CCCl)CCCl)cc2)OC)[C@H](O)[C@@H](O)[C@@H]1O,6.2,3.1,2.1,2.8,4.6,2.1,2.9,7.4,11,4.5
CON(CCCc1ccc(N(CCCl)CCCl)cc1)[C@@H]1O[C@H](COCc2ccccc2)[C@@H](OCc2ccccc2)[C@H]1OCc1ccccc1,> 100,> 100,> 100,> 100,> 100,82,> 100,> 100,> 100,> 100
CON(CCCc1ccc(N(CCCl)CCCl)cc1)C1O[C@H](CO)[C@@H](O)[C@@H](O)[C@@H]1O (stereo not given in full),4.1,1.9,1.4,1.6,1.7,0.91,1.9,6.5,6.6,2.4
O=C(O)CCCc1ccc(N(CCCl)CCCl)cc1 [CHLORAMBUCIL],9.4,5.4,8.1,5,5.1,4.9,5.5,8.2,11,6.1
CON(CCCc1ccc(N(CCCl)CCCl)cc1)C1O[C@@H](CO)[C@H](O)[C@H](O)[C@@H]1O (stereo not given in full),6,3.2,1.7,2.2,2.5,1.3,3.1,9,10.4,3.5
